This note sets out measurements from PMC7138392 (Industrial Crops and Products, 2019).

A value given as a limit tells only on which side of the number the result lay.

The nature of the series: Cytotoxicity in MDCK cells. Type of series: cell-based, Canine. The note with it: dog. In a few lines: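 MDCK cells (1 × 10^5/well) grown 24 h at 37 °C, 5% CO2, then washed twice with PBS pH 7.20. Exposed to test compound at 100 to 3.12 μM in p-MEM for 72 h at 37 °C, 5% CO2. Fixed, stained with 0.40% crystal violet in methanol, A490 read. Viability expressed relative to untreated cell control; CC50 by regression. Triplicate.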

`CCC(CC)O[C@@H]1C=C(C(=O)O)C[C@H](N)[C@H]1NC(C)=O` [OC, Oseltamivir carboxylate] showed a cytotoxic concentration (CC50) at 72 h above 100 µM.
